This note sets out measurements from ChEMBL document CHEMBL1123522, “Angiotensin converting enzyme inhibitors as antihypertensive agents: 1-[(2-mercaptocycloalkyl)carbonyl]-L-prolines” (J Med Chem, 1986).

For experiment [1], the target named is T1, Angiotensin-converting enzyme (Rattus norvegicus, UniProt P47820).
T1 sequence (P47820 whole entry): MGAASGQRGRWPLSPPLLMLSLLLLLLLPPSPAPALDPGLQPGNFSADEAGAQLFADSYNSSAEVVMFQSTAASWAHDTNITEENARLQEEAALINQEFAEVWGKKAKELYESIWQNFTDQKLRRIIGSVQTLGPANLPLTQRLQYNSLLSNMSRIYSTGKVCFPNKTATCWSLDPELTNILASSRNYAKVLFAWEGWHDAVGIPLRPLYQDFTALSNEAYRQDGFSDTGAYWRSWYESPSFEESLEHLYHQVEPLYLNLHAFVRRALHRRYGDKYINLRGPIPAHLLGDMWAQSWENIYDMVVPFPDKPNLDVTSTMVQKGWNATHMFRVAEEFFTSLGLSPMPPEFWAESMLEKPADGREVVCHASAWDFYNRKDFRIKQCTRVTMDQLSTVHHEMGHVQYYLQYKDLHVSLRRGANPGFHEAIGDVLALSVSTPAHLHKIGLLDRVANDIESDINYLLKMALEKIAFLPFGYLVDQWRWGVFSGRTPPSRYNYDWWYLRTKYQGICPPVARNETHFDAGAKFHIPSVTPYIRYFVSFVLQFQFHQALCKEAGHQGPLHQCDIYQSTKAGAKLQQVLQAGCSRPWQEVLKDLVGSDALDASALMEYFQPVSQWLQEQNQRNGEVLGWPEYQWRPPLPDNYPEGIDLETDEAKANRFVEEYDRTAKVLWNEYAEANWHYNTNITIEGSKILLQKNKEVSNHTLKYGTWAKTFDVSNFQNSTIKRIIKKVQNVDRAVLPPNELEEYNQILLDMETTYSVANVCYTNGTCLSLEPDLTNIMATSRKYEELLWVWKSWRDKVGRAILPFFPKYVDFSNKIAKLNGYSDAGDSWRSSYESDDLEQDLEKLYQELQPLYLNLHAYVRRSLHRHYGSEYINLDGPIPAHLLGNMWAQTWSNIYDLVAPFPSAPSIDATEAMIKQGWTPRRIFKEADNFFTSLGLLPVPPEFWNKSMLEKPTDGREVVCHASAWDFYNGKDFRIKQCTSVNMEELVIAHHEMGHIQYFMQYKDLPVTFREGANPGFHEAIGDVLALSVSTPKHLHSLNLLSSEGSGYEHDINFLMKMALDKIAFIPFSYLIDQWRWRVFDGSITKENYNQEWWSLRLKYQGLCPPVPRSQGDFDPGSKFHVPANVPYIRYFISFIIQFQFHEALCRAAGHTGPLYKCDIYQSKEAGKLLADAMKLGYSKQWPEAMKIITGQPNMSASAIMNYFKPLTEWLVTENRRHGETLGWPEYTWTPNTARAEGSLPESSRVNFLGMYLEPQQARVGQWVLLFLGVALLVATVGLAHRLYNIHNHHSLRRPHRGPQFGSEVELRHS
The experiment in a line: Inhibitory activity against Angiotensin I converting enzyme.

The test system of experiment [2] is Canis familiaris. The experiment in a line: Compound was evaluated for antihypertensive activity in conscious renal hypertensive dogs at a 30 mg/kg dose given orally. Conditions: route oral. The class given is functional, Canis lupus familiaris. An outline of the steps:
(§1)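 Conscious mongrel dogs made hypertensive by bilateral renal artery constriction (Goldblatt). Drug given by gavage in gelatine capsules; systolic pressure fall vs 0 time, observed up to 7 h; Dunnett's t test.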

Experiment [3] concerns the target T2, Angiotensin-converting enzyme (Rattus norvegicus) (UniProt P47820).
T2 sequence (whole entry): T1 sequence (P47820 whole entry)
The experiment in a line: Compound was evaluated for ACE inhibitory activity in conscious normotensive rats at a dose 10 mg/kg given intravenously by determining percent reduction in Angiotensin I converting enzyme response. The class given is organism-based. Set-up: dose 10 mg/kg.

The target of experiment [4] is T2, Angiotensin-converting enzyme (Rattus norvegicus). The experiment in a line: Compound was evaluated for ACE inhibitory activity in conscious normotensive rats at a dose 1 mg/kg given intravenously by determining percent reduction in Angiotensin I converting enzyme response. The class given is organism-based. Set-up: dose 1 mg/kg.
Experiment [5] relates to Canis familiaris. The experiment in a line: Compound was evaluated for antihypertensive activity in conscious renal hypertensive dogs at a 10 mg/kg dose given orally. The class given is functional, Canis lupus familiaris. Conditions: route oral. An outline of the steps: as §1
Experiment [6] concerns the target T2, Angiotensin-converting enzyme (Rattus norvegicus). The experiment in a line: Compound was evaluated for ACE inhibitory activity in conscious normotensive rats at a dose 10 mg/kg given intravenously by determining percent reduction in Angiotensin I converting enzyme. The class given is organism-based. The arrangement: dose 10 mg/kg.

Bounds are passed on as bounds.

For orientation: IC50 means the midpoint of a concentration-inhibition curve. In experiment [1], `O=C(O)[C@@H]1CCCN1C(=O)[C@@H]1CC[C@H]1S` displayed an IC50 of 1.26 µM. Also, the SBP decrease in the experiment on Canis familiaris [2] was less than 10%. In the case of `CC1(C)CC[C@@H](C(=O)N2CCC[C@H]2C(=O)O)[C@@H]1S`, the concentration for half-maximal inhibition (IC50) in experiment [1] is 215 µM. As for `O=C(S[C@H]1CC[C@@H]1C(=O)N1CCC[C@H]1C(=O)O)c1ccccc1`, the Change in ACE response in experiment [3] was -30%. In addition, the Reduction in experiment [4] was -18%. For the same compound, in experiment [1], the IC50 worked out at 250 µM. The figures for the SBP decrease with Canis familiaris [2] and in the experiment on Canis familiaris [5] were -19% and less than 10%, respectively.

In experiment [1], `O=C(O)[C@@H]1CCCN1C(=O)C1CCCC1S` (some centres not stated) showed an IC50 of 1.64 µM. Take `C[C@H](CS)C(=O)N1CCC[C@H]1C(=O)O` [CAPTOPRIL]: the results for the SBP decrease in the experiment on Canis familiaris [2] and in the experiment on Canis familiaris [5] were -19% and -15%, respectively. Take `CC(C)(C)OC(=O)[C@@H]1CCCN1C(=O)[C@H]1CCC[C@H]1SC(=O)c1ccccc1`: in experiment [1], the IC50 is 124 µM.

Regarding `O=C(O)[C@@H]1CCCN1C(=O)[C@@H]1CCC[C@H]1S`, the Change in ACE response in experiment [3] was -75%. In addition, the Reduction in experiment [4] was -42%. In experiment [1], this compound registered an IC50 of 1.11 µM. Besides, the SBP decrease with Canis familiaris [2] is -21%; in the experiment with Canis familiaris [5] it was -18%. `O=C(S[C@@H]1CC[C@H]1C(=O)N1CCC[C@H]1C(=O)O)c1ccccc1`: the Reduction was -60% in experiment [6] and -45% in experiment [4]. For the same compound, in experiment [1], the 50% inhibitory concentration (IC50) is 5.5 µM. The SBP decrease in the experiment with Canis familiaris [2] is on record as -17%; with Canis familiaris [5], -15%.

Regarding `CC1(C)CC[C@@H](C(=O)N2CCC[C@H]2C(=O)O)[C@H]1SC(=O)c1ccccc1`, the IC50 in experiment [1] was 250 µM. In the case of `CC(C)(C)OC(=O)[C@@H]1CCCN1C(=O)[C@H]1CCC[C@@H]1SC(=O)c1ccccc1`, the IC50 in experiment [1] stood at 250 µM. In turn, `CC(C)(C)OC(=O)[C@@H]1CCCN1C(=O)[C@H]1CCC(C)(C)[C@@H]1SC(=O)c1ccccc1` gave an IC50 in experiment [1] of 250 µM. For the compound `O=C(O)[C@@H]1CCCN1C(=O)[C@H]1CCC[C@H]1S`, the concentration for half-maximal inhibition (IC50) in experiment [1] was 206 µM. The IC50 values of the last two compounds are within 1.5-fold of each other.

As to `O=C(O)[C@@H]1CCCN1C(=O)C1CCCCC1S` (some centres not stated), in experiment [1], the half-maximal inhibitory concentration (IC50) came to 11.3 µM. Turning to `O=C(O)[C@@H]1CCCN1C(=O)[C@@H]1CCC[C@@H]1S`, in experiment [3], the Change in ACE response is -41%. Further, the Reduction in experiment [4] was -22%. In experiment [1], this compound returned an IC50 of 19.5 µM. Besides, the SBP decrease in the experiment on Canis familiaris [2] is reported as less than 10%. `CC(C)(C)OC(=O)[C@@H]1CCCN1C(=O)[C@@H]1CCC[C@@H]1SC(=O)c1ccccc1` had an IC50 in experiment [1] of 250 µM. Take `O=C(S[C@@H]1CCC[C@@H]1C(=O)N1CCC[C@H]1C(=O)O)c1ccccc1`: 250 µM corresponded to half-maximal inhibition in experiment [1] (IC50). In the case of `CC(C)(C)OC(=O)[C@@H]1CCCN1C(=O)[C@@H]1CC[C@H]1SC(=O)c1ccccc1`, the IC50 in experiment [1] turned out to be 250 µM. As for `O=C(O)[C@@H]1CCCN1C(=O)[C@H]1CC[C@@H]1S`, half-maximal inhibition in experiment [1] (IC50) required 12.7 µM. Take `CC(C)(C)OC(=O)[C@@H]1CCCN1C(=O)[C@@H]1CCC[C@H]1SC(=O)c1ccccc1`: half-maximal inhibition in experiment [1] (IC50) required 250 µM. For the compound `O=C(S[C@@H]1CCC[C@H]1C(=O)N1CCC[C@H]1C(=O)O)c1ccccc1`, in experiment [3], the Change in ACE response was -80%. For the same compound, in experiment [1], 0.58 µM corresponded to half-maximal inhibition (IC50). In addition, the SBP decrease in the experiment with Canis familiaris [2] is -18%; in the experiment on Canis familiaris [5], -15%. Consider `CC(C)(C)OC(=O)[C@@H]1CCCN1C(=O)[C@H]1CC[C@@H]1SC(=O)c1ccccc1`, for which, in experiment [1], the IC50 was found to be 250 µM. Take `O=C(O)[C@@H]1CCCN1C(=O)[C@H]1CCC[C@@H]1S`: in experiment [1], 34.2 µM corresponded to half-maximal inhibition (IC50). This IC50 lies about 7.3-fold lower than the previous one. `O=C(S[C@H]1CCC[C@@H]1C(=O)N1CCC[C@H]1C(=O)O)c1ccccc1` had a concentration for half-maximal inhibition (IC50) in experiment [1] of 144 µM. Compound `O=C(S[C@H]1CCC[C@H]1C(=O)N1CCC[C@H]1C(=O)O)c1ccccc1` displayed a concentration for half-maximal inhibition (IC50) in experiment [1] of 144 µM. Consider `CC1(C)CC[C@H](C(=O)N2CCC[C@H]2C(=O)O)[C@H]1S`, for which it took 250 µM to reach half-maximal inhibition in experiment [1] (IC50). For `CC(C)(C)OC(=O)[C@@H]1CCCN1C(=O)[C@@H]1CCC(C)(C)[C@@H]1SC(=O)c1ccccc1`, the IC50 in experiment [1] was found to be 250 µM.

For `CC1(C)CC[C@H](C(=O)N2CCC[C@H]2C(=O)O)[C@H]1SC(=O)c1ccccc1`, in experiment [1], the IC50 came out at 250 µM.
